{"source": "ChEMBL document CHEMBL1122168", "about": "“Species- or isozyme-specific enzyme inhibitors. 6. Synthesis and evaluation of two-substrate condensation products as inhibitors of hexokinases and thymidine kinases” (J Med Chem, 1982)", "molecules": {"B1": {"name": "Hexokinase-2 (Rattus norvegicus), P27881 (protein)", "chain": "MIASHMIACLFTELNQNQVQKVDQFLYHMRLSDETLLEISRRFRKEMEKGLGATTHPTAAVKMLPTFVRSTPDGTEHGEFLALDLGGTNFRVLRVRVTDNGLQRVEMENQIYAIPEDIMRGSGTQLFDHIAECLANFMDKLQIKEKKLPLGFTFSFPCHQTKLDESFLVSWTKGFKSSGVEGRDVVDLIRKAIQRRGDFDIDIVAVVNDTVGTMMTCGYDDQNCEIGLIVGTGSNACYMEEMRHIDMVEGDEGRMCINMEWGAFGDDGTLNDIRTEFDREIDMGSLNPGKQLFEKMISGMYMGELVRLILVKMAKAELLFQGKLSPELLTTGSFETKDVSDIEEDKDGIEKAYQILMRLGLNPLQEDCVATHRICQIVSTRSASLCAATLAAVLWRIKENKGEERLRSTIGVDGSVYKKHPHFAKRLHKAVRRLVPDCDVRFLRSEDGSGKGAAMVTAVAYRLADQHRARQKTLESLKLSHEQLLEVKRRMKVEMEQGLSKETHAVAPVKMLPTYVCATPDGTEKGDFLALDLGGTNFRVLLVRVRNGKRRGVEMHNKIYSIPQEVMHGTGEELFDHIVQCIADFLEYMGMKGVSLPLGFTFSFPCQQNSLDQSILLKWTKGFKASGCEGEDVVTLLKEAIHRREEFDLDVVAVVNDTVGTMMTCGYEDPHCEVGLIVGTGSNACYMEEMRNVELVDGEEGRMCVNMEWGAFGDNGCLDDLRTVFDVAVDELSLNPGKQRFEKMISGMYLGEIVRNILIDFTKRGLLFRGRISERLKTRGIFETKFLSQIESDCLALLQVRAILRHLGLESTCDDSIIVKEVCTVVARRAAQLCGAGMAAVVDKIRENRGLDNLKVTVGVDGTLYKLHPHFAKVMHETVRDLAPKCDVSFLESEDGSGKGAALITAVACRIREAGQR"}, "B2": {"name": "Thymidine kinase, cytosolic (Rattus norvegicus), P27158 (protein)", "chain": "MSYINLPTVLPISPSKTRGQIQVILGPMFSGKSTELMRRVRRFQIAQYKCLVIKYAKDTRYSNSFSTHDRNTMDALPACMLKDVAQEALGVAVIGIDEGQFFPDIVDFCETMANTGKTVIV"}}, "key": {"[1]": {"test": "Evaluated for the inhibition constant Ki against hexokinase in yeast", "design": "species or system Saccharomyces cerevisiae", "summary_of_the_method": "(§1)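 Yeast HK or rat HK II (isoelectric focusing, dialysed with 0.5 mM DTT). PK/LDH-coupled assay in 0.05 M Tris-HCl pH 7.6 with 6.6 mM MgCl2, 10 mM glucose, 0.45 mM NADH, 0.55 mM PEP, 20 mM KCl. NADH loss followed at 340 nm, 22 °C. Variable MgATP at 0.6–4.0 × KM. Inhibitors given as equimolar Mg complexes.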"}, "[2]": {"biological_target": "T1, Hexokinase-2 (Rattus norvegicus) (UniProt P27881)", "T1 sequence (whole entry)": "B1 chain", "test": "Evaluated for the inhibition of Hexokinase, type II catalyzed reactions at 0.3 mM concentration", "summary_of_the_method": "(§2)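 Rat HK I, II or III from isoelectric focusing, dialysed with 0.5 mM DTT. PK/LDH-coupled assay in 0.05 M Tris-HCl pH 7.6 with 6.6 mM MgCl2, 10 mM α-D-glucose, 0.45 mM NADH, 0.55 mM PEP and 20 mM KCl. Reactions started with enzyme; rates read from 340 nm absorbance change at 22 °C.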"}, "[3]": {"biological_target": "T2, Hexokinase-3 (Rattus norvegicus) (UniProt P27926)", "T2 sequence (whole entry)": "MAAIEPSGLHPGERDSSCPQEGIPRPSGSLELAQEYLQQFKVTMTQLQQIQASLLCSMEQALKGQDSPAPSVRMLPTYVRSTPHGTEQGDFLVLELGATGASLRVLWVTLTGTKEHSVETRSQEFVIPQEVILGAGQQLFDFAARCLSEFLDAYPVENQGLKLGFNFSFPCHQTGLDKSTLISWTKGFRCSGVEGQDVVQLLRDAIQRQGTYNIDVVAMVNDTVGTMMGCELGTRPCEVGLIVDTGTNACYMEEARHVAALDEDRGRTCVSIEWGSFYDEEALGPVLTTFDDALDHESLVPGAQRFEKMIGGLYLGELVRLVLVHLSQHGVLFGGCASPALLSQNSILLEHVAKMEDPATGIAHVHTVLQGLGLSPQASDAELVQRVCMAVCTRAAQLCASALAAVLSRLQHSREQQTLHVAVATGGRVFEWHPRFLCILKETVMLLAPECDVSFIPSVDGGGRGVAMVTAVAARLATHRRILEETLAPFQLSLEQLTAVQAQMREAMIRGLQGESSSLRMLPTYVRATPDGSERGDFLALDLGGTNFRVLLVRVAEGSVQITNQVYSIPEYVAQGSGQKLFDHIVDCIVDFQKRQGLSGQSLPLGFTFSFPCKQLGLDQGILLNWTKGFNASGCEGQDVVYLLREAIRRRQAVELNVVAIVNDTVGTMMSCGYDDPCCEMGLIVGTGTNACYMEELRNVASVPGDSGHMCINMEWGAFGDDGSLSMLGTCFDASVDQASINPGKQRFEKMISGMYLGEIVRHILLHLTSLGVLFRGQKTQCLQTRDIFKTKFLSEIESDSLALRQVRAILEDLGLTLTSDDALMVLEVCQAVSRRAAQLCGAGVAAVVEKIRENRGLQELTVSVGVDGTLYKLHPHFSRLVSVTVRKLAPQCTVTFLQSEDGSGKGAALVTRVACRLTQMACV", "test": "Evaluated for the inhibition of Hexokinase type III catalyzed reactions at 0.3 mM concentration", "summary_of_the_method": "as §2"}, "[4]": {"biological_target": "T2, Hexokinase-3 (Rattus norvegicus)", "test": "Evaluated for the inhibition of Hexokinase type III catalyzed reactions at 0.6 mM concentration", "summary_of_the_method": "as §2"}, "[5]": {"biological_target": "T1, Hexokinase-2 (Rattus norvegicus)", "test": "Evaluated for the inhibition of Hexokinase, type II catalyzed reactions at 0.6 mM concentration", "summary_of_the_method": "as §2"}, "[6]": {"biological_target": "T3, Hexokinase-1 (Rattus norvegicus) (UniProt P05708)", "T3 sequence (whole entry)": "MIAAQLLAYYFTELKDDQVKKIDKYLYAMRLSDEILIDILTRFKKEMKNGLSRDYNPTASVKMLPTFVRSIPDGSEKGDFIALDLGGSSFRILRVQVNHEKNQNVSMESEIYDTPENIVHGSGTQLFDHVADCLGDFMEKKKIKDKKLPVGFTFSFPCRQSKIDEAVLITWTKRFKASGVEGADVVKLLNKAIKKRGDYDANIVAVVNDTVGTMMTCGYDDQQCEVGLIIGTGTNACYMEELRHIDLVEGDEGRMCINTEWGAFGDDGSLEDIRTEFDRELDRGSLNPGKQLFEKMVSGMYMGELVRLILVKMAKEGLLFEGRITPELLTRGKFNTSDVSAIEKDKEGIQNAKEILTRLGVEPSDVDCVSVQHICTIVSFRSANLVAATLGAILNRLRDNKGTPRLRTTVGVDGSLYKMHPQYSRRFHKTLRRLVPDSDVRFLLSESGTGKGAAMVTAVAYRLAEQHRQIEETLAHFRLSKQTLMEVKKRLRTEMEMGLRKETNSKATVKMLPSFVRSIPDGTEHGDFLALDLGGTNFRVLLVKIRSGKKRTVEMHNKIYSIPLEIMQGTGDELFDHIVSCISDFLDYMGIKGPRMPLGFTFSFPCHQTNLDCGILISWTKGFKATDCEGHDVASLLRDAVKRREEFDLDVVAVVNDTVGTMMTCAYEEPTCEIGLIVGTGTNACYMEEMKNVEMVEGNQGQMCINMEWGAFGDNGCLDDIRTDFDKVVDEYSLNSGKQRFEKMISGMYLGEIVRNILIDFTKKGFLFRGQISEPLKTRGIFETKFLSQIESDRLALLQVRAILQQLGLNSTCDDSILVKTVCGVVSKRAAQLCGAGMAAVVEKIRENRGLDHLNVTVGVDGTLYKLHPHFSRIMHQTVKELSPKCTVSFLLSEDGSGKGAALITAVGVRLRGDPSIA", "test": "Evaluated for the inhibition of Hexokinase, type I -catalyzed reactions at 0.6 mM concentration", "summary_of_the_method": "as §2"}, "[7]": {"biological_target": "T3, Hexokinase-1 (Rattus norvegicus)", "test": "Evaluated for the inhibition of Hexokinase, type I -catalyzed reactions at 0.3 mM concentration", "summary_of_the_method": "as §2"}, "Hexokinase-2": {"biological_target": "T4, Hexokinase-2 (Rattus norvegicus, UniProt P27881)", "T4 sequence (P27881 whole entry)": "B1 chain", "test": "Evaluated for the inhibition constant Ki against Hexokinase, type II", "summary_of_the_method": "as §1"}, "[8]": {"biological_target": "T1, Hexokinase-2 (Rattus norvegicus)", "test": "Evaluated for the inhibition of Hexokinase, type II catalyzed reactionsI at 0.3 mM concentration", "summary_of_the_method": "as §2"}, "[9]": {"biological_target": "T3, Hexokinase-1 (Rattus norvegicus)", "test": "Evaluated for the inhibition of Hexokinase, type I -catalyzed reactionsI at 0.6 mM concentration", "summary_of_the_method": "as §2"}, "[10]": {"substrate": "Nc1ncnc2c1ncn2[C@@H]1O[C@H](COP(=O)(O)OP(=O)(O)OP(=O)(O)O)[C@@H](O)[C@H]1O"}, "[11]": {"substrate": "Nc1ncnc2c1ncn2[C@@H]1O[C@H](COP(=O)(O)OP(=O)(O)OP(=O)(O)O)[C@@H](O)[C@H]1O", "remark": "listed apart in the source"}, "[12]": {"substrate": "Cc1cn([C@H]2C[C@H](O)[C@@H](CO)O2)c(=O)[nH]c1=O"}, "[13]": {"substrate": "Nc1ncnc2c1ncn2[C@@H]1O[C@H](COP(=O)(O)OP(=O)(O)OP(=O)(O)O)[C@@H](O)[C@H]1O", "remark": "listed apart in the source"}, "[14]": {"substrate": "Cc1cn([C@H]2C[C@H](O)[C@@H](CO)O2)c(=O)[nH]c1=O", "remark": "listed apart in the source"}}, "data": [{"molecule": "Nc1ncnc2c1ncn2C1O[C@H](COP(=O)(O)OP(=O)(O)OP(=O)(O)OP(=O)(O)OC[C@@H]2O[C@@H](O)[C@@H](O)[C@H](O)[C@H]2O)[C@@H](O)[C@H]1O", "note": "(stereo partly specified)", "values": [{"measurement": "Ki", "setting": "[1]", "result": 3500, "unit": "µM"}, {"measurement": "inhibition", "setting": "[2]", "result": 28, "unit": "%"}, {"measurement": "inhibition", "setting": "[3]", "result": 6.5, "unit": "%"}, {"measurement": "inhibition", "setting": "[4]", "result": 8.7, "unit": "%"}, {"measurement": "inhibition", "setting": "[5]", "result": 30, "unit": "%"}, {"measurement": "inhibition", "setting": "[6]", "result": 8, "unit": "%"}, {"measurement": "inhibition", "setting": "[7]", "result": 4.7, "unit": "%"}]}, {"molecule": "Nc1ncnc2c1ncn2C1O[C@H](COP(=O)(O)OP(=O)(O)OP(=O)(O)OC[C@@H]2O[C@@H](O)[C@@H](O)[C@H](O)[C@H]2O)[C@@H](O)[C@H]1O", "note": "(stereo partly specified)", "values": [{"measurement": "Ki", "setting": "Hexokinase-2", "result": 2200, "unit": "µM"}, {"measurement": "inhibition", "setting": "[8]", "result": 4.4, "unit": "%"}, {"measurement": "Ki", "setting": "[1]", "result": 1400, "unit": "µM"}, {"measurement": "inhibition", "setting": "[9]", "result": 5.6, "unit": "%"}, {"measurement": "inhibition", "setting": "[3]", "result": 3.1, "unit": "%"}, {"measurement": "inhibition", "setting": "[4]", "result": 6.2, "unit": "%"}, {"measurement": "inhibition", "setting": "[5]", "result": 10.1, "unit": "%"}, {"measurement": "inhibition", "setting": "[7]", "result": 9.3, "unit": "%"}]}, {"molecule": "Nc1ncnc2c1ncn2[C@@H]1O[C@H](COP(=O)(O)OP(=O)(O)OP(=O)(O)O)[C@@H](O)[C@H]1O", "values": [{"measurement": "Km", "setting": "Saccharomyces cerevisiae", "result": 210, "unit": "µM"}]}, {"molecule": "B1", "values": [{"measurement": "Km", "setting": "[10]", "result": 710, "unit": "µM"}]}, {"molecule": "B2", "values": [{"measurement": "Km", "setting": "[11]", "result": 190, "unit": "µM"}, {"measurement": "Km", "setting": "[12]", "result": 8, "unit": "µM"}, {"measurement": "Km", "setting": "[13]", "result": 180, "unit": "µM"}, {"measurement": "Km", "setting": "[14]", "result": 1.6, "unit": "µM"}]}]}
